pIC50: −log10 of the molar value. Active and inactive are the calls of the source. The rule behind the calls is not given here.
Columns and labels:
[1] = molecular target: Nucleotide-binding oligomerization domain-containing protein 2 (Homo sapiens, UniProt Q9HC29); test: Antagonist activity at human NOD2 stably expressed in HEK293 cells co-expressing secreted alkaline phosphatase assessed as NF-kappaB induction by liquid handler-assisted reporter gene assay; assay type: cell-based
[2] = molecular target: T1, Toll-like receptor 7 (Homo sapiens) (UniProt Q9NYK1); test: Agonist activity at human TLR7 stably expressed in HEK293 cells co-expressing secreted alkaline phosphatase assessed as NF-kappaB induction by liquid handler-assisted reporter gene assay; assay type: cell-based
T1 sequence (whole entry): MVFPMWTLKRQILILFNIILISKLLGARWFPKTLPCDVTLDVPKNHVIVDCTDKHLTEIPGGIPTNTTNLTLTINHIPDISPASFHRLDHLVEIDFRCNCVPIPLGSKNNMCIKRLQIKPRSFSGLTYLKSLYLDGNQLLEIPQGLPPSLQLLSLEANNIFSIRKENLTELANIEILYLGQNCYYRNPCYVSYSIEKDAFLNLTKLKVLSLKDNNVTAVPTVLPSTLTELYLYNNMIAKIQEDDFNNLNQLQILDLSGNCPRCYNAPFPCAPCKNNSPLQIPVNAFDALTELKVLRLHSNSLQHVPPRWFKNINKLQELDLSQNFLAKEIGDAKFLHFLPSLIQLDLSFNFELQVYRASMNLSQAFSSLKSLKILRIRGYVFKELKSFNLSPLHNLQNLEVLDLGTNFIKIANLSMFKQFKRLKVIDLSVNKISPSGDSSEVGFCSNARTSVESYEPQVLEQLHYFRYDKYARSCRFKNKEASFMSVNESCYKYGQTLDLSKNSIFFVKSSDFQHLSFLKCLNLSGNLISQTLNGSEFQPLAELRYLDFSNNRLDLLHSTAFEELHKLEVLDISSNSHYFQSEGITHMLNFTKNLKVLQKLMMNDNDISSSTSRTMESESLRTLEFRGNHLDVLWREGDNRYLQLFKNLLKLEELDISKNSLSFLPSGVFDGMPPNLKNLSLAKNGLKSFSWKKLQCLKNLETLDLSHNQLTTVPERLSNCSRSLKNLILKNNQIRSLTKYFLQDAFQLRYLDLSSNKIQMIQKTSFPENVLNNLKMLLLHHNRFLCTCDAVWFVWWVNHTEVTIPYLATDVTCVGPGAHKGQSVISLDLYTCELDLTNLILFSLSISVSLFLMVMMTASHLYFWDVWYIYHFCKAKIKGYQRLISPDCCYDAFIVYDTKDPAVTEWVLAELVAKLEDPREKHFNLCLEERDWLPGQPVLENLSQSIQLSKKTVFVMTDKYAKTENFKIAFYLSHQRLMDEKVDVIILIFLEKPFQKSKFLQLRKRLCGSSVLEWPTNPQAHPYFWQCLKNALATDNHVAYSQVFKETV
Method in brief: (§1)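 HEK293 reporter cells stably co-transfected with the respective human TLR or NOD receptor plus NF-κB/AP-1-driven secreted alkaline phosphatase, kept in selection medium. About 10^5 cells/ml were incubated with graded concentrations of test compound in 384-well format. Supernatant sAP was read colorimetrically at 620 nm with an alkaline phosphatase-specific chromogen in detection medium.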

[3] = molecular target: T2, Nucleotide-binding oligomerization domain-containing protein 1 (Homo sapiens) (UniProt Q9Y239); test: Agonist activity at human NOD1 stably expressed in HEK293 cells co-expressing secreted alkaline phosphatase assessed as NF-kappaB induction by liquid handler-assisted reporter gene assay; assay type: cell-based; method in brief: as §1
T2 sequence (whole entry): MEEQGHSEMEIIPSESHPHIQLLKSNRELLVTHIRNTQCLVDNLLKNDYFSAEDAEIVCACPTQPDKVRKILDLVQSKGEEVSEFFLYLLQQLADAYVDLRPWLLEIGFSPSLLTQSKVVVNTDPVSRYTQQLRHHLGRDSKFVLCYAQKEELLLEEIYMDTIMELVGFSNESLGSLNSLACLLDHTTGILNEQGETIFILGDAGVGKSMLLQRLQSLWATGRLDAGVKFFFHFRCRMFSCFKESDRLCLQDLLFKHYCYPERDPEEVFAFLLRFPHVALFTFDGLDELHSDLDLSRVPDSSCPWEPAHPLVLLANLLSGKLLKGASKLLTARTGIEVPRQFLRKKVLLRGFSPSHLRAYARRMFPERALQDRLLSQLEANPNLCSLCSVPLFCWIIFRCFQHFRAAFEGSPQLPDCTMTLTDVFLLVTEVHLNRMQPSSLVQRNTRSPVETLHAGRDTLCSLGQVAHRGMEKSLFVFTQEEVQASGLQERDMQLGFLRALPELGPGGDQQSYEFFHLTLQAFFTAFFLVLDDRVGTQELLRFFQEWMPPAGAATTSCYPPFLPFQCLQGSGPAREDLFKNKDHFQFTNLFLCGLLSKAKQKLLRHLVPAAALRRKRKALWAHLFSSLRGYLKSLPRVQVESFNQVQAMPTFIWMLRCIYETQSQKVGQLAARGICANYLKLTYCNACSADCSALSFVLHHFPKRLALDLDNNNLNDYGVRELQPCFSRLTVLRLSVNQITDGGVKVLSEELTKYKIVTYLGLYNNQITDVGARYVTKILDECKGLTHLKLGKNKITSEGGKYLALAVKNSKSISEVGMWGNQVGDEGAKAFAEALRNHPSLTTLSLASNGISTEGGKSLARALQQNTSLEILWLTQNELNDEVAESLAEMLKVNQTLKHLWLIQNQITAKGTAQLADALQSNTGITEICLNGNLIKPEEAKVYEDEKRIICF

[4] = molecular target: T3, Nucleotide-binding oligomerization domain-containing protein 1 (Homo sapiens, UniProt Q9Y239); test: Antagonist activity at human NOD1 stably expressed in HEK293 cells co-expressing secreted alkaline phosphatase assessed as NF-kappaB induction by liquid handler-assisted reporter gene assay; assay type: cell-based
T3 sequence (Q9Y239 whole entry): T2 sequence (whole entry)

[5] = Upregulation of CD69 expression in human NK cells at 0.1 to 10 ug/ml measured after overnight incubation by flow cytometry; assay type: functional, cell-based
Method in brief: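 Heparin-anticoagulated whole blood from healthy volunteers was stimulated with graded concentrations at 37 °C overnight. It was then stained 30 min at 37 °C in the dark with CD3-PE, CD56-APC and CD69-PE-Cy7, followed by one-step erythrocyte lysis and fixation. NK cells were gated as CD3-CD56+ from 100,000 events. Values are means of duplicates from a representative experiment.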

Chain of Nucleotide-binding oligomerization domain-containing protein 2 (Q9HC29 whole entry, the tested form may be a part): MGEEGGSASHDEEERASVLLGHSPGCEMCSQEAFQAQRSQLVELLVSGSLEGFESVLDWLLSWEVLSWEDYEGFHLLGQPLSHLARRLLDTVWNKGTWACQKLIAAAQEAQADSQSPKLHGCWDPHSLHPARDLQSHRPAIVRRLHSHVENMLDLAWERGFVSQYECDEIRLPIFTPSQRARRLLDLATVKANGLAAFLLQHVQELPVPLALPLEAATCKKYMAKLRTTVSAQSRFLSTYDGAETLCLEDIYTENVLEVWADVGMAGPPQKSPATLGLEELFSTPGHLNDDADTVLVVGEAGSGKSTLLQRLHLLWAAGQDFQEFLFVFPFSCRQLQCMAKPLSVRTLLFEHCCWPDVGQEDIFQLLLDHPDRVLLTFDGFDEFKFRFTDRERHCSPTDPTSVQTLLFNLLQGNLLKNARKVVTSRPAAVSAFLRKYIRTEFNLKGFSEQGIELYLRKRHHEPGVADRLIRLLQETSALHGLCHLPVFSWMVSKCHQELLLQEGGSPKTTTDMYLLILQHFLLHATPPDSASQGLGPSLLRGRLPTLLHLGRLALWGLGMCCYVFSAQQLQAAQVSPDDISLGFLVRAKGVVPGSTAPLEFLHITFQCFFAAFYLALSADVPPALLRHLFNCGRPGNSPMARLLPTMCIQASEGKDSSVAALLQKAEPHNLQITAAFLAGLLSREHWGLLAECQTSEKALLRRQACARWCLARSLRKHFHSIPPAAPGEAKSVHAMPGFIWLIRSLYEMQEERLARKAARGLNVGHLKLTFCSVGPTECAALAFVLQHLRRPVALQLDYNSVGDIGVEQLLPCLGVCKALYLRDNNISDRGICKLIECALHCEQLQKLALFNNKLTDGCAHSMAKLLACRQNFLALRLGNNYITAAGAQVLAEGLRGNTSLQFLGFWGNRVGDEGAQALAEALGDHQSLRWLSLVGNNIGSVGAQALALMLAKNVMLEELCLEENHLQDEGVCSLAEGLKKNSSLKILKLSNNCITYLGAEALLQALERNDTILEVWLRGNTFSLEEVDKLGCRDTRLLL

Structure (SMILES)	pIC50 [1]	Activity [2]	Activity [3]	pIC50 [4]	Activity [5]
CCCCCn1c(N)nc2cc3ccccc3cc21	< 5.00	inactive	inactive	< 5.00	–
CCCCCn1c(N)nc2c(C(F)(F)F)cccc21	–	inactive	inactive	–	–
CCCCC1(O)C(N)=Nc2ccccc21 (stereo not given)	–	inactive	inactive	–	–
NCc1cccc(Cn2c(N)nc3ccccc32)c1	–	inactive	inactive	–	–
CCCCCn1c(N)nc2c(OCc3ccccc3)cccc21	< 5.00	inactive	inactive	< 5.00	–
CCCCCn1c(N)nc2c(Cc3ccccc3)cccc21	< 5.00	inactive	inactive	< 5.00	–
CCCCCn1c(NC(C)=O)nc2ccccc21	< 5.00	inactive	inactive	< 5.00	–
CCCCCn1c(N)nc2c(-c3ccccc3)cccc21	< 5.00	inactive	inactive	< 5.00	–
CCCCOC(=O)n1c(N)nc2ccccc21	–	inactive	inactive	–	–
CCCCC1C(N)=Nc2ccccc21.Cl (stereo not given)	–	inactive	inactive	–	–
CCCCCn1c(N)nc2c([N+](=O)[O-])cccc21	–	inactive	inactive	–	–
Nc1nc2ccccc2n1Cc1ccccc1	–	inactive	inactive	–	–

Now from value to molecule, other results behind:

pIC50 [1]	Activity [2]	Activity [3]	pIC50 [4]	Structure (SMILES)	Activity [5]
–	inactive	inactive	–	CCCCCn1c(N)nc2ncccc21	–
–	inactive	inactive	–	CCCCCn1c(N)nc2c(F)cccc21	–
–	inactive	inactive	–	CCCCCn1c(N)nc2c(Br)cccc21	–
–	inactive	inactive	–	CCCCCn1c(N)nc2cnccc21	–
–	inactive	inactive	–	CCCCCn1c(N)nc2c(Cl)cccc21	–
–	inactive	inactive	–	CCCCCn1c(N)nc2ccncc21	–
–	inactive	inactive	–	CCCCCn1c(N)nc2c(C)cccc21	inactive
< 5.00	inactive	inactive	< 5.00	CCCCCn1c(N)nc2ccc3ccccc3c21	–
–	inactive	inactive	–	CCCCCn1c(N)nc2cccnc21	–

From ChEMBL document CHEMBL3352666, “Human Toll-like receptor 8-selective agonistic activities in 1-alkyl-1H-benzimidazol-2-amines” (J Med Chem, 2014)
